TbMetRS inhib: blocks T. brucei methionyl-tRNA synthetase activity; purified T. brucei MetRS, ATP depletion, Kinase-Glo luminescence; inhibition, % at 11.9 µM; 360,000 tested, 0.4% active; AID 624268;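 active means inhibition above a per-plate cutoff of the control wells' mean inhibition plus 3 SD, cut at about 5.5% in these data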
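Material – parasite MetRS enzyme · Medium – HEPES-MgCl2-KCl buffer plus DTT, spermine, BSA, pyrophosphatase · Reagent – ATP, methionine and E. coli bulk tRNA substrates · Times – 15 min enzyme-compound preincubation, 2 h reaction, 10 min detection, 25 °C · Measured by – luminescence of leftover ATP · Evaluation – percent inhibition relative to median high and low control wells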
Rin1 Abl inh: blocks binding of human Rin1 to Abl | P00519+Q13671 | TR-FRET Rin1/Abl binding, biochemical | inhibition, % at 7.35 µM | 360,000 tested, 0.4% active | AID 588664; in the data active means inhibition above about 5%, passing the limit was not always enough
NR1D1 modulator: modulates human Rev-erb alpha binding to DNA; P20393; Rev-erbα–FITC-DNA binding, fluorescence polarization, 90 min; activity, % at 10 µM; 370,000 tested, 0.79% active; AID 1259318;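 active means activity above about 14%, limit read from the data; passing the limit was not always enough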
Target sequence (P20393 whole entry, looked up): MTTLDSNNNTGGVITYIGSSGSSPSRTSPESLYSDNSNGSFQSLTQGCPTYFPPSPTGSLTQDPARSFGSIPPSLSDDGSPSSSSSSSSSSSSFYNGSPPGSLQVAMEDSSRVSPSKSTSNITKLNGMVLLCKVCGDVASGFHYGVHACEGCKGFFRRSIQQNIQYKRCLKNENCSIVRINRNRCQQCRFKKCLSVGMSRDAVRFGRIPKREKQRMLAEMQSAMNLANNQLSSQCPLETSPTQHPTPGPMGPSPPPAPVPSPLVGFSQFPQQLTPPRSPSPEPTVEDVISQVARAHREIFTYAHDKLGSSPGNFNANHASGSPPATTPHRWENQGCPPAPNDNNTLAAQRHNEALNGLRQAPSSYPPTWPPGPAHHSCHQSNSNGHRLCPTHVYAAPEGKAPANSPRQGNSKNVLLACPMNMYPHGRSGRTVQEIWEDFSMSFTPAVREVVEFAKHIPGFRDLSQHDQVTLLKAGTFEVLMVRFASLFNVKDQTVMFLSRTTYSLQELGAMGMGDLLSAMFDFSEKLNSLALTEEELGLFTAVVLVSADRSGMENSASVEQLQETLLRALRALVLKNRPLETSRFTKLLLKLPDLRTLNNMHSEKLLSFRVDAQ
PG9 Ab binder: binds the HIV-1 gp120 antibody PG9; TR-FRET gp120-PG9 antibody binding; inhibition, % at 6.7 µM; 360,000 tested, 0.43% active; AID 624416; in the data active means inhibition above about 8.5%
NR1D1 mod conf: confirmation of modulators of human Rev-erb alpha DNA binding; shares compounds with NR1D1 modulator; Rev-erb alpha FITC-DNA binding, fluorescence polarization, 90 min; activation, % at 25 µM; 3,000 tested, 61% active;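 active means activation at or above a set limit, or at least 3 SD above the negative control mean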
RORg counter: RORgamma DNA-binding activity, dose-response counter-screen; shares compounds with NR1D1 modulator; purified RORgamma protein-FITC-DNA binding, fluorescence polarization; IC50, µM; 910 tested, 8% active; AID 1259320;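 active means Compounds whose fitted half-maximal concentration for disrupting protein-DNA binding is below 10 micromolar; the record names Rev-erb in its text, so the target is in doubt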
Of the large screens only hits and unclear results are named; the others gave an inactive call (follow-up assays come after a bar, where shown). This is a sample that favours compounds with a hit; in the whole collection about 1.8% have one here.

CCOC(=O)c1c(-c2ccccc2)csc1NC(=O)c1cc(S(=O)(=O)N2CCOCC2)ccc1C	NR1D1 modulator 33.6 | NR1D1 mod conf 49.4 | RORg counter inactive
COc1ccc(CNC(=O)CN(C)Cc2ccc(C(C)(C)C)cc2)cc1	NR1D1 modulator 25.4 | NR1D1 mod conf inactive
Nc1c(-c2cccs2)cnc2c(-c3ccc(F)cc3)cnn12	NR1D1 modulator 35.2 | NR1D1 mod conf inactive
Cc1ccc2nc(SCC(=O)N3c4ccccc4CC3C)c(C)cc2c1 (configuration not stated)	NR1D1 modulator 28 | NR1D1 mod conf inactive
CCOC(=O)c1c(NC(=O)OC)sc2c1CCC2	none
Cc1ccc(OCC(=O)N2CCN(c3nnc(-c4ccc(C)cc4)c4ccccc34)CC2)cc1	none
CCOc1cc(N(CC)CC)ccc1/C=C(/C#N)c1nc2ccccc2[nH]1	NR1D1 modulator 73 | NR1D1 mod conf 58 | RORg counter inactive
O=C(CSc1nc(-c2ccccc2F)nc2nc[nH]c12)Nc1c(Cl)cc(Cl)cc1Cl	NR1D1 modulator 38.0 (no result: TbMetRS inhib, Rin1 Abl inh) | NR1D1 mod conf inactive
COc1ccc(CCNC(=O)c2cc(COc3c(C)cccc3C)on2)c(OC)c1	none
Cc1cc(OCC(=O)NCCc2cccc(F)c2)c2c(C)cc(=O)oc2c1	none
CCc1ccc([C@H]2[C@@H]3C(=O)C[C@@H]4C(=O)N(C)C(=O)[C@@H]4[C@@H]3CN2S(=O)(=O)c2ccc(C)cc2)cc1	NR1D1 modulator 16.0 | NR1D1 mod conf inactive
Cc1c(C#N)c(O)[nH]c(=O)c1N=Nc1ccc(S(N)(=O)=O)cc1	NR1D1 modulator 26.4 | NR1D1 mod conf 17.3
O=C(C[C@@H]1C/C=C\C[C@H](Cc2ccc(F)cc2)C(=O)OC[C@H]2CCCN2C1=O)N[C@H](CO)Cc1ccccc1	none
CCOC(=O)CC[C@@]1(C(=O)OCC)C[C@@H](CC(=O)NCCCOC)C(=O)N2CCCC=C21	none (no result: TbMetRS inhib, Rin1 Abl inh, PG9 Ab binder)
CCOC(=O)c1c(-c2ccccc2)csc1NC(=O)/C(C#N)=C\c1ccc(O)c(OC)c1	NR1D1 modulator 41.9 | NR1D1 mod conf 11.8
Nc1ncnc(N)c1N=Nc1ccccc1	none
CC(=O)Nc1nonc1-c1nc2ccccc2n1CCC#N	none
CC1CCCN(C(=O)Nc2ccc([N+](=O)[O-])cc2)C1 (configuration not stated)	none (no result: TbMetRS inhib, Rin1 Abl inh)
O=C(NC1CCS(=O)(=O)C1)c1cc2c(=O)n3ccccc3nc2n1Cc1ccccc1 (configuration not stated)	none
O=c1ccc2c(-c3ccccc3)c3ccc(O)cc3oc-2c1	NR1D1 modulator 101.9 | NR1D1 mod conf 99.5 | RORg counter inactive
COC(=O)c1ccc(Cn2ccc3ccc(-c4ccc5ccn(C(=O)c6ccccc6OC)c5c4)cc32)cc1	NR1D1 modulator 47 (no result: TbMetRS inhib, Rin1 Abl inh, PG9 Ab binder) | NR1D1 mod conf 72 | RORg counter inactive
O=c1cc(CN(Cc2ccccc2)Cc2ccccc2)c2ccccc2o1	NR1D1 modulator 22.1 | NR1D1 mod conf inactive
Cc1cc(N2CCN(C(=O)OC(C)(C)C)C[C@H]2C)ccc1Br	NR1D1 modulator 14.8 (no result: TbMetRS inhib, Rin1 Abl inh) | NR1D1 mod conf inactive

From PubChem
